This note sets out measurements from ChEMBL document CHEMBL4825747, “A Retrospective Look at the Impact of Binding Site Environment on the Optimization of TRPA1 Antagonists” (ACS Med Chem Lett, 2021).

Data set [1] deals with Transient receptor potential cation channel subfamily A member 1 (Homo sapiens, UniProt O75762). The data set can be described thus: Antagonist activity at human TRPA1 expressed in CHO cells measured by calcium based FLIPR assay. It is filed as cell-based.
For data set [2], the target named is Transient receptor potential cation channel subfamily A member 1 (Rattus norvegicus, UniProt Q6RI86). Put plainly: Antagonist activity at rat TRPA1. In a few lines:
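In vitro potency read in a CHO cell line-based fluorometric imaging plate reader (FLIPR) Ca2+ assay against the rat TRPA1 channel.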

The target of data set [3] is Transient receptor potential cation channel subfamily A member 1 (Rattus norvegicus) (UniProt Q6RI86). The data set can be described thus: In vivo antagonist activity at TRPA1 in AITC-induced rat pain model assessed as reduction in pain behaviour when administered orally. It is filed as functional, organism-based.
A short description of data set [4]: Lipophilicity, log D of the compound at pH 7.4. It is filed as physicochemical. As to conditions: buffer.
The nature of data set [5]: Unbound clearance in rat at 1 mg/kg. Type of data set: ADME, organism-based. As to conditions: in vivo.
Data set [6] in a line: Unbound volume of distribution at steady state in rat at 1 mg/kg. It is filed as ADME, organism-based. The settings on record: in vivo.
A short description of data set [7]: Half life in rat at 1 mg/kg. Type of data set: ADME, organism-based. As to conditions: in vivo.
Data set [8] in a line: Protein binding in rat plasma incubated for 4 hrs. Type of data set: ADME, cell-free. The settings on record: read-out: PPB (converted). The method, boiled down:
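Rat plasma protein binding was determined after 4 h compound incubation rather than the standard 24 h, because of compound instability in rat plasma.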

Data set [9] in a line: Ratio of fEC50 for in vivo antagonist activity at TRPA1 in AITC-induced rat pain model assessed as reduction in pain behaviour when administered orally to IC50 for antagonist activity at rat TRPA1. It is filed as organism-based. The settings on record: po. The method, boiled down: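 The in vivo value comes from the oral-dose rat AITC paw-injection model at Tmax, scoring flinching and licking against measured exposures across animals. The in vitro comparator is rat TRPA1 antagonism in a CHO cell-based FLIPR Ca2+ assay.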

Data set [10] can be described thus: Plasma clearance in rat at 0.5 mg/kg. It is filed as ADME, organism-based.
Data set [11] can be described thus: Unbound clearance in rat at 0.5 mg/kg. It is filed as ADME, organism-based. As to conditions: in vivo.
The nature of data set [12]: Volume of distribution at steady state in rat at 0.5 mg/kg. Type of data set: ADME, organism-based. As to conditions: in vivo, read-out: Vdss.
The nature of data set [13]: Unbound volume of distribution at steady state in rat at 0.5 mg/kg. It is filed as ADME, organism-based. The settings on record: in vivo.
Data set [14] in a line: Half life in rat at 0.5 mg/kg. It is filed as ADME, organism-based. As to conditions: in vivo.
Data set [15] in a line: Kinetic solubility of the compound. The settings on record: for solubility kinetic: read-out: Kinetic_solubility. Type of data set: physicochemical.
A short description of data set [16]: Permeability across apical to basolateral membrane in MDCK cells. As to conditions: dog, read-out: permeability. Type of data set: ADME, cell-based, Canis lupus familiaris.
A short description of data set [17]: Plasma clearance in rat at 1 mg/kg. It is filed as ADME, organism-based.
Data set [18] can be described thus: Volume of distribution at steady state in rat at 1 mg/kg. Type of data set: ADME, organism-based. As to conditions: in vivo, read-out: Vdss.

Structures are written as SMILES. ≈ marks a conversion by molar mass, not a printed value.

By IC50 is commonly meant the concentration needed to halve the response being measured. What is called logD is the decadic logarithm of the distribution of all forms, ionised or not, between an organic phase and buffer at a given pH. The term half-life denotes the time needed for the level to fall by half in the phase considered. A higher half-life goes with slow decline. Usually clearance stands for the volume of plasma or blood freed of the substance per unit of time.

Sequence of Transient receptor potential cation channel subfamily A member 1 (Homo sapiens, UniProt O75762) (O75762 whole entry): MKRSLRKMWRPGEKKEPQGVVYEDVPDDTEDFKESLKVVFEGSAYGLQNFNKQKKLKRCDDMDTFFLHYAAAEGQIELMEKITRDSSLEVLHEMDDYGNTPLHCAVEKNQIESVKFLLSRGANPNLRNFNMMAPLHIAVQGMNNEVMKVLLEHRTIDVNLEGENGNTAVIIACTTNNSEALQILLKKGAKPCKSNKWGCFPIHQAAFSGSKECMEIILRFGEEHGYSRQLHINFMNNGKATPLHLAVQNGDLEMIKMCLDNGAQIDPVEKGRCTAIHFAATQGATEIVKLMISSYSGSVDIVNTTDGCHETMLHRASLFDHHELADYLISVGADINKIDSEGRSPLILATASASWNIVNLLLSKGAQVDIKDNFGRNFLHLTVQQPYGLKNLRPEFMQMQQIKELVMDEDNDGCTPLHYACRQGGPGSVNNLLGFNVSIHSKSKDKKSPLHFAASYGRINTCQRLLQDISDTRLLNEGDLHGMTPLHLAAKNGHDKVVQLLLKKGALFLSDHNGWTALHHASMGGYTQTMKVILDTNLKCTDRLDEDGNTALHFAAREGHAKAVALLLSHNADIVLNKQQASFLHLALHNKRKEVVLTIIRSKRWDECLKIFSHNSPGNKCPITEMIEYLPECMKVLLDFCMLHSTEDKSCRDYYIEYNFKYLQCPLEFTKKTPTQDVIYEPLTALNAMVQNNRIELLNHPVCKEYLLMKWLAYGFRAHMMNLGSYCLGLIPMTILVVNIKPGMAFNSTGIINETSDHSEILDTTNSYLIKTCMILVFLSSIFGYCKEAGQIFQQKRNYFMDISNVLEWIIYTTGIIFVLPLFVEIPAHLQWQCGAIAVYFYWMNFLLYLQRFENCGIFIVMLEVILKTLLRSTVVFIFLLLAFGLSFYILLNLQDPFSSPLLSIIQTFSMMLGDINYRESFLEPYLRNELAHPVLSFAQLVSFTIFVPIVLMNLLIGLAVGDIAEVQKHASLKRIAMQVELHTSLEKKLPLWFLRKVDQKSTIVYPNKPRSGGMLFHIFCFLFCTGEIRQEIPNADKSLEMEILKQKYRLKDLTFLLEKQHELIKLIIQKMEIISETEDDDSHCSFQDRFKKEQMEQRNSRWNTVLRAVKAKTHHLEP
Sequence of Transient receptor potential cation channel subfamily A member 1 (Rattus norvegicus, UniProt Q6RI86) (Q6RI86 whole entry): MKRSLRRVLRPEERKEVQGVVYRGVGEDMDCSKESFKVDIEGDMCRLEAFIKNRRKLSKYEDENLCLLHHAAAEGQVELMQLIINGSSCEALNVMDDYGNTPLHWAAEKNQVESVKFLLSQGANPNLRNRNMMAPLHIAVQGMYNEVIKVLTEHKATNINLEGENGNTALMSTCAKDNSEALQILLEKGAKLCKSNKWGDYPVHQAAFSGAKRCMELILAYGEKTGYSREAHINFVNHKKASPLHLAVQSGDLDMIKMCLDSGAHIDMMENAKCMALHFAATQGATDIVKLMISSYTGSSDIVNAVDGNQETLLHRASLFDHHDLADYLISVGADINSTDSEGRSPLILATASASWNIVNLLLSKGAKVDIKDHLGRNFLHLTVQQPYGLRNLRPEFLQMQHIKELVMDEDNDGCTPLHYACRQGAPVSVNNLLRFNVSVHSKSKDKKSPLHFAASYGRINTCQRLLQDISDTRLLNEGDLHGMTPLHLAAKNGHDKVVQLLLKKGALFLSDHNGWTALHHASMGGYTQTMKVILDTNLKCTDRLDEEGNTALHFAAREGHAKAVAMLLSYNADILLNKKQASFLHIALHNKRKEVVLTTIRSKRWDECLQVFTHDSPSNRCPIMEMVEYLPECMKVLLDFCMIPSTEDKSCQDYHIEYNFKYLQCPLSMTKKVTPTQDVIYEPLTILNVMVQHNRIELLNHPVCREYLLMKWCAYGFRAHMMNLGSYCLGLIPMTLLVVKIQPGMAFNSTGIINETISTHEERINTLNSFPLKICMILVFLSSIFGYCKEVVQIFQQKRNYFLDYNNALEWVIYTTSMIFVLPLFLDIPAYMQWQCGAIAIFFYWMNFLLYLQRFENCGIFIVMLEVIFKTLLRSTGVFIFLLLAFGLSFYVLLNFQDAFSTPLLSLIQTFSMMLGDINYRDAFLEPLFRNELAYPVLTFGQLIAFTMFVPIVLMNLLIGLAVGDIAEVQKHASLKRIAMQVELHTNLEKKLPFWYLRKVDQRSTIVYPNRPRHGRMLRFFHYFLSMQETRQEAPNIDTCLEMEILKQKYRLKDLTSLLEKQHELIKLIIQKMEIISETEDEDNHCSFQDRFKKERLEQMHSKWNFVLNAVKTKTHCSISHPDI
Sequence of Transient receptor potential cation channel subfamily A member 1 (Rattus norvegicus) (Q6RI86 whole entry): as above

In the case of `Cn1cnc2ncn(Cc3nn(C[C@H](F)c4ccc(Cl)cc4)c(=O)o3)c(=O)c21`, the IC50 in [1] was found to be 20 nM; in data set [2], 18 nM. In data set [3], the fEC50 amounted to 390 nM. In data set [4], this compound came in with a logD of 1.2. Moreover, the CL free in data set [5] turned out to be 45 mL/min/kg. The fVdss in [6] was found to be 3.4 L/kg. Moreover, the half-life in data set [7] was 1.5 h. The fraction unbound at 4 h in data set [8] was 0.381. Further, the Ratio in data set [9] is recorded as 22.

Regarding `C[C@H]1[C@H](F)C[C@@H](C(=O)NCc2cc(-c3ccc(C(F)(F)F)nc3)ncn2)N1S(=O)(=O)c1ccc(F)cc1`, the IC50 in data set [2] came to 1600 nM. In data set [10], the clearance is 10 mL/min/kg. The same compound registered a CL free in data set [11] of 192 mL/min/kg. The Vd in [12] amounted to 2.2 L/kg. The same compound returned a fVdss in data set [13] of 42 L/kg. In addition, the half-life in [14] is 2.6 h. In [8], the fraction unbound at 4 h was 0.052.

For the compound `Cn1cnc2ncn(Cc3nc([C@@H]4CO[C@@H](c5ccc(Cl)cc5)C4)no3)c(=O)c21`, inhibition in data set [2] was half-maximal at 7.4 nM (IC50). For the same compound, in data set [3], the fEC50 was 53 nM. This compound came in with a logD in [4] of 1.8. The solubility kinetic in [15] stood at 120 µM (≈ 49.5 µg/mL). Also, in [5], the CL free was 89 mL/min/kg. Moreover, in data set [6], the fVdss is 11 L/kg. Also, in data set [8], the fraction unbound at 4 h is 0.192.

For the compound `C[C@H]1[C@H](F)C[C@@H](C(=O)NCc2cc(-c3cnc(C(F)(F)F)nc3)ncn2)N1S(=O)(=O)c1ccc(F)cc1`, the IC50 in [2] is 390 nM. In [15], the solubility kinetic came out at 98 µM (≈ 53.2 µg/mL). For the same compound, the clearance in data set [10] amounted to 6.4 mL/min/kg. The same compound yielded a CL free in data set [11] of 85 mL/min/kg. For the same compound, the Vd in [12] stood at 1.1 L/kg. The compound further returned a fVdss in data set [13] of 15 L/kg. This compound showed a half-life in [14] of 2 h. In [8], the fraction unbound at 4 h was 0.075. Besides, the Papp A→B in [16] is 16.5 ×10⁻⁶ cm/s.

In the case of `Cn1cnc2ncn(Cc3nc([C@H]4[C@@H]5CN(c6cccc(Cl)c6)C[C@@H]54)no3)c(=O)c21`, the values for the IC50 in [1] and in data set [2] were 2.9 nM and 7.9 nM, respectively. For the same compound, the fEC50 in data set [3] worked out at 7.9 nM. The same compound gave a logD in [4] of 2.9. This compound returned a Kinetic_solubility in [15] of 2 µM. This compound returned a CL free in data set [5] of 214 mL/min/kg. In data set [6], this compound had a fVdss of 110 L/kg. Besides, in [8], the fraction unbound at 4 h was 0.021. Besides, in data set [9], the Ratio was 1.

On to `Cn1cnc2ncn(Cc3nn([C@H]4C[C@H](c5ccc(Cl)cc5)C4)c(=O)o3)c(=O)c21`, for which it took 14 nM to reach half-maximal inhibition in [2] (IC50). For the same compound, the fEC50 in data set [3] was found to be 49 nM. The logD in data set [4] worked out at 2.4. Also, in [15], the solubility kinetic is 15 µM (≈ 6.19 µg/mL). In data set [17], this compound gave a clearance of 10 mL/min/kg. Besides, in data set [5], the CL free was 123 mL/min/kg. For the same compound, the Vd in [18] came to 2.3 L/kg. Besides, in data set [6], the fVdss was 28 L/kg. The half-life in data set [7] was 2.7 h. Further, in [8], the fraction unbound at 4 h was 0.081. The Papp A→B in data set [16] was found to be 6.4 ×10⁻⁶ cm/s.

`C[C@H]1[C@H](F)C[C@@H](C(=O)NCc2cc(-c3cnc(C(F)(F)F)nc3)ncc2F)N1S(=O)(=O)c1ccc(F)cc1`: the IC50 in data set [1] amounted to 8.4 nM. The fEC50 in [3] was found to be 60 nM. Also, the solubility kinetic in data set [15] was less than 1 µM. Moreover, in data set [5], the CL free turned out to be 157 mL/min/kg. For the same compound, the Vd in data set [18] was 2.6 L/kg. Besides, the fVdss in data set [6] came to 93 L/kg. In [8], the fraction unbound at 4 h was 0.028. Also, the Ratio in [9] stood at 1.7.

For `C[C@H]1[C@H](F)C[C@@H](C(=O)NCc2cc(-c3cnc(C(F)(F)F)nc3)ncc2C(F)(F)F)N1S(=O)(=O)c1ccc(F)cc1`, the values for the IC50 in data set [1] and in data set [2] were 1.6 nM and 10 nM, respectively. The fEC50 in data set [3] is 3.7 nM. Besides, in data set [15], the Kinetic_solubility was 7 µM. In data set [17], this compound had a clearance of 7.7 mL/min/kg. In data set [5], this compound gave a CL free of 642 mL/min/kg. For the same compound, in data set [18], the Vd was 5.6 L/kg. Further, in data set [6], the fVdss worked out at 467 L/kg. For the same compound, in [7], the half-life was 9.8 h. The fraction unbound at 4 h in data set [8] is 0.012. Moreover, in data set [9], the Ratio was 0.37. In [16], the Papp A→B worked out at 27.5 ×10⁻⁶ cm/s.
